{"data": "Published values gathered from unrelated publications", "effect on": "metabolic stability", "species": "rat"}
{"SMILES": "Cc1[nH]c(C)c(S(=O)(=O)Nc2ccc(S(=O)(=O)F)c(Cl)c2)c1C(=O)N1CCC(F)(F)C1", "test system": "liver microsomes", "endpoint": "microsomal CLint", "value": "63.7 µL/min/mg"}
{"SMILES": "O=c1[nH]c2ccccc2n1C1CCN(CCCC(c2ccc(F)cc2)c2ccc(F)cc2)CC1", "test system": "liver microsomes", "conditions": "100 ng/mL", "endpoint": "microsomal CLint", "value": "8.7 µL/min/mg"}
{"SMILES": "O=C1CCC(N2Cc3c(ccc4c3OCC43CCN(Cc4ccccc4)CC3)C2=O)C(=O)N1 (centres unmarked)", "test system": "liver microsomes", "conditions": "1 µM", "endpoint": "scaled CLint", "value": "22 mL/min/kg"}
{"SMILES": "CC(C)CC(=O)OC[C@H]1O[C@@](C#N)(c2ccc3c(N)ncnn23)[C@H](O)[C@@H]1O", "test system": "hepatocytes", "conditions": "5 µM", "endpoint": "hepatocyte CLint", "value": "> 318 µL/min/10⁶ cells"}
{"SMILES": "NCCOCC(=O)N1CCCC(C(=O)NCc2nc(-c3ccc(-c4ccc(F)cc4)cc3)cs2)C1 (centres unmarked)", "test system": "liver microsomes", "endpoint": "scaled CLint", "value": "< 7 mL/min/kg"}
{"SMILES": "Cc1[nH]c(C)c(S(=O)(=O)Nc2ccc(S(F)(F)(F)(F)F)cc2)c1C(=O)N1CCC(F)(F)C1", "test system": "liver microsomes", "endpoint": "microsomal CLint", "value": "39 µL/min/mg"}
{"SMILES": "C[C@]12CC[C@H]3[C@@H](CCC4=CC(=O)CC[C@@]43C)[C@@H]1CC[C@@H]2O", "test system": "liver microsomes", "conditions": "1 µM, pH 7.4", "endpoint": "scaled CLint", "value": "2500 mL/min/kg"}
{"SMILES": "C[C@]12CC[C@H]3[C@@H](CCC4=CC(=O)CC[C@@]43C)[C@@H]1CC[C@@H]2O", "test system": "liver microsomes", "endpoint": "microsomal CLint", "value": "893 µL/min/mg"}
